Measured values from PubChem BioAssay.
Activity calls are given as the source filed them.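 The calls were made as follows, unless noted: active = viability at or under a set limit in both replicates, limit being median viability minus 3 SD (cut at about 48% in these data, passing the limit was not always enough); inconclusive = at or under the limit in just one replicate; inactive = at or above the limit in both replicates.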 Peptide text beside a SMILES is read from it. * marks the point of attachment. Boc = CC(C)(C)OC(=O)*

Experiments:
[1] = reducers of endogenous Her2 protein level, primary screen, SKBR3 breast tumor cells, AlphaScreen, ATP viability (AID 461;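 active = Her2 level under about 52% in both replicate screens, with viability over 70% of control, limit read from the data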;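 as to Her2 level: lower value means less Her2 protein in the cells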;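 as to viability: percent of carrier control wells set as 100% viability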); conditions: 18-24 h, measured here: SKBR3 viability, ATP luminescence, at 10 µM
[2] = target: Receptor tyrosine-protein kinase erbB-2 (Homo sapiens) (UniProt P04626); assay: as above; conditions: 18-24 h, at 10 µM, stronger effect = lower value
[3] = SK-BR-3 cell growth inhibitors, pilot screen, 24 h, human (AID 572;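 active = viability at or below 10% of carrier control in both of two separate runs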;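 also: compound exposure lasted between 18 and 24 h rather than exactly 24 h; 100% = carrier-treated control wells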); conditions: SK-BR-3 viability, CellTiter-Glo luminescence, at 10 µM, stronger effect = lower value
[4] = HUVEC growth inhibition – cell-based, human, primary screen (AID 575;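 active = viability at or below 30% in both replicate assays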;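 also: 100% = median of untreated cell wells with 0.1% DMSO on each plate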); conditions: HUVEC proliferation, CellTiter-Glo luminescence, 72 h; at 10 µM; stronger effect = lower value
Procedure, shortened: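 Material: primary human umbilical vein endothelial cells / Schedule: 72 h exposure, 37 °C, 5% CO2, 30 min RT equilibration / Signal: ATP-based CellTiter-Glo luminescent read / Read-out basis: percent of median DMSO-control luminescence / Control set: 32 DMSO-only cell-control wells (high), 32 MePR drug-control wells (low) per plate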

[5] = growth inhibitors of H69AR lung tumor, primary screen, human, duplicate replicates (AID 580); conditions: H69AR lung tumor cells viability, ATP luminescence, 72 h; at 10 µM; stronger effect = lower value;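 also: 100% = mean luminescence of untreated wells and 0% = no signal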
[6] = reversal of MRP1-mediated doxorubicin resistance, pilot screen, H69AR cells, doxorubicin co-treatment (AID 601;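 active = viability loss from added drug above about 55%, and viability with drug at most 40%, in both replicates, limit read from the data, passing the limit was not always enough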); conditions: CellTiter-Glo, 72 h, at 10 µM; for differential viability (reversal): stronger effect = higher value
[7] = 384-well plate pilot, post-Golgi transport modulator project, inhibition of yeast transport mutant growth (AID 636; in the data active = inhibition above about 31%); conditions: absorbance 615 nm, about 18 h, stronger effect = higher value
[8] = growth suppression of yeast trafficking mutant, preliminary HTS, modulators of trafficking downstream of Golgi apparatus project, 1536-format plate, OD 615 nm (AID 637; in the data active = inhibition above about 30%); conditions: yeast transport mutant growth, absorbance 615 nm, 18 h; stronger effect = higher value
[9] = H69AR cells + 2 uM doxorubicin, measured here: viability with 2 uM doxorubicin, stronger effect = lower value
[10] = H69AR cells, compound alone cytotoxicity

Chain of Receptor tyrosine-protein kinase erbB-2 (Homo sapiens) (P04626 whole entry, looked up): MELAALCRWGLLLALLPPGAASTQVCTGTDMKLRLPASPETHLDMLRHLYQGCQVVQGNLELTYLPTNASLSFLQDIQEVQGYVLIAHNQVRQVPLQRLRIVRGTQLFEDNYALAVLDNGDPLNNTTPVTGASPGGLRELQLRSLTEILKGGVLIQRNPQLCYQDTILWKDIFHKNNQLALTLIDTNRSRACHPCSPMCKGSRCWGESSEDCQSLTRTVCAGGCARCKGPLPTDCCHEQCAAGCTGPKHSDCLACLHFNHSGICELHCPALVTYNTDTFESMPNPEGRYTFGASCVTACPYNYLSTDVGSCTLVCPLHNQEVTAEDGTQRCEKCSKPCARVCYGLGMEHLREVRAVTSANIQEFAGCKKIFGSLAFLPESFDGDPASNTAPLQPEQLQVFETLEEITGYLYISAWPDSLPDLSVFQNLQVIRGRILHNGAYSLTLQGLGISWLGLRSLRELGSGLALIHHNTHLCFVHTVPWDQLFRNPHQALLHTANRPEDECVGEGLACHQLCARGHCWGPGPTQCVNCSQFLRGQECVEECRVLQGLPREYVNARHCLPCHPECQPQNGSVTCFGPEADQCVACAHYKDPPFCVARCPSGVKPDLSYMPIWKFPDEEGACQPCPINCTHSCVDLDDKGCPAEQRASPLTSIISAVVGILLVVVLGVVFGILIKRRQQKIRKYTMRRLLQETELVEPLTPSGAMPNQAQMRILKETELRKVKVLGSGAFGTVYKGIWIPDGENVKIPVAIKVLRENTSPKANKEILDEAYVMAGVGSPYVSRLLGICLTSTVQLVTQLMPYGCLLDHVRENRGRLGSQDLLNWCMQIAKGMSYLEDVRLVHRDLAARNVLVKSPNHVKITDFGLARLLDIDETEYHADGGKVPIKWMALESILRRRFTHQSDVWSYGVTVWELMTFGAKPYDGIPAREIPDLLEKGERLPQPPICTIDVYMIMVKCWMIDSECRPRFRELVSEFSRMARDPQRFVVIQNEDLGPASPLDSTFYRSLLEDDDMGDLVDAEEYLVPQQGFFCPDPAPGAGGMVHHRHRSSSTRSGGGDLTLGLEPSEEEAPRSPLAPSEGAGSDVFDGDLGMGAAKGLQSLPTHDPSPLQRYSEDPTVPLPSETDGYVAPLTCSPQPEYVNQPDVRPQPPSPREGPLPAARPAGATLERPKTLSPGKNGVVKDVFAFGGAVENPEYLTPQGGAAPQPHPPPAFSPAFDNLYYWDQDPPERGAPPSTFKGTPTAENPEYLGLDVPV

Structure (SMILES) | viability [1] | Her2 level [2] | viability [3] | viability [4] | viability [5] | differential viability (reversal) ([6]; H69AR cells + 2 uM doxorubicin) | viability [6, 9] | viability [6, 10] | inhibition [7] | inhibition [8]
COc1ccccc1N(CC(=O)NCc1ccccc1)S(C)(=O)=O | 103% | 92.5% (inactive) | 103% (inactive) | 106% (inactive) | 97% (inactive) | 3.07% (inactive) | 93.9% | 97% | -9.19% (inactive) | -7.33% (inactive)
CC(NC(=O)OC(C)(C)C)C(=O)N1CCCC1C(=O)NC(Cc1ccccc1)C(N)=O (stereo not drawn) (Boc-Ala-Pro-Phe-NH2; configuration not given here) | 105% | 94% (inactive) | 105% (inactive) | 95.6% (inactive) | 101% (inactive) | 4.26% (inactive) | 97.1% | 101% | -1.73% (inactive) | 4.68% (inactive)
CCOC(=O)Cn1nnnc1C(C(C)C)N(Cc1cc2c(C)cc(C)cc2[nH]c1=O)C1CCCC1 (stereo not given) | 98% | 102% (inactive) | 98% (inactive) | 58.6% (inactive) | 88.5% (inactive) | -1.4% (inactive) | 89.9% | 88.5% | -5.41% (inactive) | 16.6% (inactive)
COc1ccc(CNC(=O)COC(=O)c2n[nH]c3ccccc23)cc1OC | 88% | 84.5% (inactive) | 88% (inactive) | 89.7% (inactive) | 92.6% (inactive) | 8.04% (inactive) | 84.6% | 92.6% | -7.47% (inactive) | 2.38% (inactive)
CC(C)(C)C(=O)Oc1cc(N)n(S(=O)(=O)c2ccccc2)n1 | 93.5% | 101% (inactive) | 93.5% (inactive) | 102% (inactive) | 87.1% (inactive) | 3.59% (inactive) | 83.5% | 87.1% | 0.53% (inactive) | -5.27% (inactive)
CC(C)(C)c1cc(CCC(=O)N2CCNCC2)c(C(C)(C)C)cc1O | 106% | 85.5% (inactive) | 106% (inactive) | 82.9% (inactive) | 98.3% (inactive) | 8% (inactive) | 90.3% | 98.3% | -0.26% (inactive) | -2.46% (inactive)
Cn1c(=O)c2c(ncn2CC(O)CNc2ccc(Cl)cc2)n(C)c1=O (stereo not given) | 91% | 103% (inactive) | 91% (inactive) | 79.6% (inactive) | 89.9% (inactive) | 0.365% (inactive) | 89.5% | 89.9% | -0.53% (inactive) | -5.71% (inactive)
O=C(CSc1nnc(-c2ccccc2F)o1)OCc1ccccc1 | 83.5% | 88.5% (inactive) | 83.5% (inactive) | 102% (inactive) | 102% (inactive) | 17.8% (inactive) | 84.3% | 102% | -5.68% (inactive) | 2.95% (inactive)
CCCC(=O)Nc1cc(C)c(NC(=O)c2ccccn2)cn1 | 90.5% | 92.5% (inactive) | 90.5% (inactive) | 92.2% (inactive) | 99.4% (inactive) | 9.38% (inactive) | 90.1% | 99.4% | -5.06% (inactive) | -0.32% (inactive)
COc1ccc(CNC(=O)c2cc(-c3ccc(OC)c(OC)c3)on2)cc1 | 116% | 88.5% (inactive) | 116% (inactive) | 118% (inactive) | 94.4% (inactive) | 8.78% (inactive) | 85.6% | 94.4% | -5.95% (inactive) | -3.83% (inactive)
Cn1c(=O)c2c(nc(SCC(=O)O)n2Cc2cccc(C(F)(F)F)c2)n(C)c1=O | 97.5% | 84% (inactive) | 97.5% (inactive) | 94.7% (inactive) | 95.6% (inactive) | 5.41% (inactive) | 90.2% | 95.6% | -4.67% (inactive) | 0.81% (inactive)
O=C1N2c3ccccc3CCc3cccc(c32)C1(O)C(F)(F)F (stereo not given) | 94.5% | 90.5% (inactive) | 94.5% (inactive) | 96.4% (inactive) | 95.7% (inactive) | 0.66% (inactive) | 95% | 95.7% | -5.87% (inactive) | 6.56% (inactive)
O=C(CSc1nc2ccccc2o1)Nc1ccccc1 | 107% | 124% (inactive) | 107% (inactive) | 105% (inactive) | 79% (inactive) | -11.4% (inactive) | 90.4% | 79% | -0.9% (inactive) | -4.83% (inactive)
Cc1oc(-c2ccccc2)cc1C(N)=O | 103% | 78.5% (inactive) | 103% (inactive) | 92.3% (inactive) | 100% (inactive) | 20% (inactive) | 80.3% | 100% | -0.79% (inactive) | -2.9% (inactive)
O=C(O)c1[nH]nc2c1COc1ccccc1-2 | 93.5% | 92% (inactive) | 93.5% (inactive) | 109% (inactive) | 100% (inactive) | 7.14% (inactive) | 93.3% | 100% | -0.92% (inactive) | 2.95% (inactive)
O=C1C(c2ccncc2)=C(O)c2ccccc21 | 100% | 87% (inactive) | 100% (inactive) | 73.6% (inactive) | 82.2% (inactive) | -3.63% (inactive) | 85.9% | 82.2% | -1.05% (inactive) | 12.7% (inactive)

Structure (SMILES) | viability [1] | Her2 level [2] | viability [3] | viability [4] | viability [5] | differential viability (reversal) ([6]; H69AR cells + 2 uM doxorubicin) | viability [6, 9] | viability [6, 10] | inhibition [7] | inhibition [8]
O=C(CN1CCCC1)Nc1ccc(NC(=O)Nc2ccccc2)cc1 | 92.5% | 110% (inactive) | 92.5% (inactive) | 75.3% (inactive) | 95.3% (inactive) | 0.39% (inactive) | 94.9% | 95.3% | 0% (inactive) | -6.39% (inactive)
CC(O)c1c(OCc2ccccc2)ncnc1OCc1ccccc1 (stereo not given) | 83.5% | 82.5% (inactive) | 83.5% (inactive) | 59.5% (inactive) | 93.8% (inactive) | 14.6% (inactive) | 79.3% | 93.8% | -2.73% (inactive) | 1.48% (inactive)
CCN1C(=O)CC(C(=O)Nc2ccc(F)cc2)SC1=Nc1ccc2c(c1)OCO2 (stereo not given) | 136% | 97% (inactive) | 136% (inactive) | 79.7% (inactive) | 86.4% (inactive) | 6.02% (inactive) | 80.4% | 86.4% | -2.53% (inactive) | -1.61% (inactive)
Cc1ccccc1-c1nc(CN2CCC(C(=O)NCCCN3CCOCC3)CC2)c(C)o1 | 86.5% | 107% (inactive) | 86.5% (inactive) | 74% (inactive) | 97.2% (inactive) | 5.29% (inactive) | 91.9% | 97.2% | 1.58% (inactive) | -4.29% (inactive)
O=c1oc2ccccc2n1CCc1ccccc1 | 109% | 97.5% (inactive) | 109% (inactive) | 84.6% (inactive) | 93.7% (inactive) | 9.07% (inactive) | 84.6% | 93.7% | -5.92% (inactive) | 0.98% (inactive)
Cc1cc(=O)n(-c2ccc3ccccc3n2)[nH]1 | 105% | 101% (inactive) | 105% (inactive) | 53.6% (inactive) | 73.4% (inactive) | -2.73% (inactive) | 76.2% | 73.4% | -5.73% (inactive) | 11.1% (inactive)
Cc1c(C(=O)N2CCCC2)sc(NC(=O)c2cccs2)c1C#N | 106% | 91.5% (inactive) | 106% (inactive) | 98.1% (inactive) | 89.9% (inactive) | -0.35% (inactive) | 90.2% | 89.9% | -3.6% (inactive) | -5.81% (inactive)
COc1cccc(N2CCN(C(=O)C3C4C=CC5(CN(Cc6ccccc6Cl)C(=O)C35)O4)CC2)c1 (stereo not given) | 83.5% | 97% (inactive) | 83.5% (inactive) | 78.6% (inactive) | 100% (inactive) | 9.13% (inactive) | 91.3% | 100% | -3.42% (inactive) | -6.17% (inactive)
CCCOC(=O)c1[nH]c2c(c1C)C(=O)CC(c1ccc(OC)c(OC)c1)C2 (stereo not given) | 99% | 151% (inactive) | 99% (inactive) | 84.7% (inactive) | 96% (inactive) | 0.765% (inactive) | 95.3% | 96% | 2.63% (inactive) | -11.2% (inactive)
CCOCCCNC(=O)C1CCN(C(=O)Nc2ccc(Cl)cc2)CC1 | 103% | 92.5% (inactive) | 103% (inactive) | 94.7% (inactive) | 102% (inactive) | 10.9% (inactive) | 90.8% | 102% | -5% (inactive) | -1% (inactive)
O=C1CC(C2CCCO2)C(=O)N1Cc1ccccc1 (stereo not given) | 98% | 94% (inactive) | 98% (inactive) | 90.2% (inactive) | 103% (inactive) | 3.39% (inactive) | 99.4% | 103% | -6.08% (inactive) | -0.66% (inactive)
CCOc1ccc(N(C(C)=O)C2C=CS(=O)(=O)C2)cc1 (stereo not given) | 91.5% | 90.5% (inactive) | 91.5% (inactive) | 95.7% (inactive) | 94.9% (inactive) | 2.48% (inactive) | 92.4% | 94.9% | -1.87% (inactive) | 0.33% (inactive)
O=S(=O)(c1ccccc1)c1nc(-c2ccco2)oc1NCCCN1CCOCC1 | 91% | 100% (inactive) | 91% (inactive) | 84.6% (inactive) | 95.4% (inactive) | -1.43% (inactive) | 96.8% | 95.4% | -1.73% (inactive) | -3.23% (inactive)
CCCn1cc(SCC(=O)NCc2ccco2)c2ccccc21 | 98.5% | 90% (inactive) | 98.5% (inactive) | 92.3% (inactive) | 94% (inactive) | 15.4% (inactive) | 78.6% | 94% | -5.47% (inactive) | 0.48% (inactive)
O=C(CCC(=O)N1CCc2ccccc2C1)N1CCN(S(=O)(=O)c2ccccc2)CC1 | 82% | 116% (inactive) | 82% (inactive) | 84.4% (inactive) | 90.6% (inactive) | -0.59% (inactive) | 91.2% | 90.6% | 4.81% (inactive) | 12.9% (inactive)
CCOC(=O)N1CCN(C(=O)c2csc3c2CCCCC3)CC1 | 93.5% | 112% (inactive) | 93.5% (inactive) | 94.9% (inactive) | 90.8% (inactive) | -1.73% (inactive) | 92.5% | 90.8% | 0.51% (inactive) | -13.7% (inactive)
